Legend:
Type in all cases: functional
[1] = tested on: Bacillus subtilis; assay: Antibacterial activity Bacillus subtilis after 24 hrs at 30 degC by agar diffusion technique
In short: (§1)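 Agar diffusion method. Bacteria were maintained on Mueller Hinton agar, and the agar medium was inoculated with each test organism. Plates were incubated 24 h at 30 °C, then the diameter of the inhibition zone was measured in mm and reported as the mean diameter.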

[2] = tested on: Escherichia coli; assay: Antibacterial activity Escherichia coli ATCC 25922 after 24 hrs at 30 degC by agar diffusion technique; in short: as §1
[3] = tested on: Staphylococcus aureus; assay: Antibacterial activity Staphylococcus aureus ATCC 25923 after 24 hrs at 30 degC by agar diffusion technique; in short: as §1
[4] = tested on: Candida albicans; assay: Antifungal activity Candida albicans ATCC 10231 after 48 hrs at 28 degC by agar diffusion technique
In short: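 Fungi were maintained on Mueller Hinton agar and tested by diffusion on agar seeded with the organism. After 48 h incubation at 28 °C, the inhibition zone diameter (mm, mean) was measured.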

[5] = tested on: Pseudomonas aeruginosa; assay: Antibacterial activity Pseudomonas aeruginosa after 24 hrs at 30 degC by agar diffusion technique; in short: as §1
[6] = tested on: Micrococcus luteus; assay: Antibacterial activity Sarcina lutea ATCC 9341 after 24 hrs at 30 degC by agar diffusion technique; in short: as §1
[7] = tested on: Escherichia coli; assay: Antibacterial activity Escherichia coli ATCC 25922 at 30 ug/disk after 24 hrs at 30 degC by agar diffusion technique; conditions: ATCC 25922, 24 h, read-out: Diameter of inhibition zone
In short: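 Agar diffusion method; organisms kept on Mueller Hinton agar, and agar media were inoculated with the test culture. Bacterial plates incubated 24 h at 30 °C, then diameter of the inhibition zone measured in mm (mean diameter).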

[8] = tested on: Bacillus subtilis; assay: Antibacterial activity Bacillus subtilis at 30 ug/disk after 24 hrs at 30 degC by agar diffusion technique; conditions: read-out: Diameter of inhibition zone; in short: as §1
[9] = tested on: Pseudomonas aeruginosa; assay: Antibacterial activity Pseudomonas aeruginosa at 30 ug/disk after 24 hrs at 30 degC by agar diffusion technique; conditions: read-out: Diameter of inhibition zone; in short: as §1
[10] = tested on: Staphylococcus aureus; assay: Antibacterial activity Staphylococcus aureus ATCC 25923 at 30 ug/disk after 24 hrs at 30 degC by agar diffusion technique; conditions: ATCC 25923, 24 h, read-out: Diameter of inhibition zone; in short: as §1
[11] = tested on: Micrococcus luteus; assay: Antibacterial activity Sarcina lutea ATCC 9341 at 30 ug/disk after 24 hrs at 30 degC by agar diffusion technique; conditions: ATCC 9341, 24 h, read-out: Diameter of inhibition zone; in short: as §1

Structure (SMILES)	Diameter of inhibition zone [1]	Diameter of inhibition zone [2]	Diameter of inhibition zone [3]	Diameter of inhibition zone [4]	Diameter of inhibition zone [5]	Diameter of inhibition zone [6]	zone of inhibition at 30 µg/disc [7]	zone of inhibition at 30 µg/disc [8]	zone of inhibition at 30 µg/disc [9]	zone of inhibition at 30 µg/disc [10]	zone of inhibition at 30 µg/disc [11]
COC(=O)[C@H]1[C@H](C(=O)OC)[C@H](C(=O)c2ccc(Cl)cc2)N2N=CC=C[C@@H]12	36 mm	31 mm	23 mm	27 mm	15 mm	54 mm					
Cc1ccc(C(=O)[C@@H]2C[C@H](C#N)[C@@H]3C=CC=NN23)cc1	39 mm	23 mm	46 mm	30 mm	19 mm	67 mm					
COC(=O)c1c(C(=O)OC)c2cccnn2c1C(=O)c1ccc(F)cc1	23 mm	21 mm	27 mm	21 mm	15 mm	52 mm					
COC(=O)[C@H]1[C@H](C(=O)OC)[C@H](C(=O)c2ccc(C)cc2)N2N=CC=C[C@@H]12	38 mm	37 mm	47 mm	29 mm	17 mm	59 mm					
COC(=O)c1c(C(=O)OC)c2cccnn2c1C(=O)c1ccc(Cl)cc1	26 mm	31 mm	30 mm	24 mm	18 mm	57 mm					
COC(=O)c1c(C(=O)OC)c2cccnn2c1C(=O)c1ccc(C)cc1	26 mm	25 mm	46 mm	29 mm	19 mm	65 mm					
N#C[C@H]1C[C@@H](C(=O)c2ccc(F)cc2)N2N=CC=C[C@@H]12	27 mm	20 mm	26 mm	23 mm	14 mm	50 mm					
CCOC(=O)c1cc(C(=O)c2ccc(Cl)cc2)n2ncccc12	25 mm	33 mm	25 mm	30 mm	20 mm	48 mm					
COC(=O)[C@@H]1[C@H](C(=O)OC)[C@H](C(=O)c2ccc(F)cc2)N2N=CC=C[C@@H]12	37 mm	35 mm	29 mm	24 mm	18 mm	60 mm					
COC(=O)[C@@H]1[C@H](C(=O)OC)[C@H](C(=O)c2ccc(Cl)cc2)N2N=CC=C[C@@H]12	39 mm	32 mm	33 mm	25 mm	18 mm	56 mm					
O=C(C[n+]1ccccn1)c1ccc(Cl)cc1.[Br-]	32 mm	36 mm	36 mm	29 mm	20 mm	57 mm					
O=C(c1ccc(Cl)cc1)[C@H]1[C@@H]2C(=O)N(c3ccccc3)C(=O)[C@@H]2[C@@H]2C=CC=NN21	28 mm	28 mm	28 mm	34 mm	18 mm	54 mm					
Cc1ccc(C(=O)[C@H]2[C@@H]3C(=O)N(c4ccccc4)C(=O)[C@@H]3[C@@H]3C=CC=NN32)cc1	37 mm	24 mm	31 mm	29 mm	18 mm	73 mm					
CCOC(=O)c1cc(C(=O)c2ccc(F)cc2)n2ncccc12	22 mm	23 mm	27 mm	22 mm	20 mm	48 mm					
O=C(C[n+]1ccccn1)c1ccc(F)cc1.[Br-]	31 mm	31 mm	38 mm	19 mm	20 mm	61 mm					
N#C[C@H]1C[C@@H](C(=O)c2ccc(Cl)cc2)N2N=CC=C[C@@H]12	29 mm	28 mm	30 mm	35 mm	14 mm	57 mm					
COC(=O)[C@H]1[C@H](C(=O)OC)[C@H](C(=O)c2ccc(F)cc2)N2N=CC=C[C@@H]12	35 mm	35 mm	29 mm	27 mm	17 mm	51 mm					
CCOC(=O)c1cc(C(=O)c2ccc(C)cc2)n2ncccc12	37 mm	25 mm	40 mm	28 mm	18 mm	56 mm					
COC(=O)[C@@H]1[C@H](C(=O)OC)[C@H](C(=O)c2ccc(C)cc2)N2N=CC=C[C@@H]12	39 mm	37 mm	41 mm	30 mm	19 mm	62 mm					
O=C(c1ccc(F)cc1)[C@H]1[C@@H]2C(=O)N(c3ccccc3)C(=O)[C@@H]2[C@@H]2C=CC=NN21	28 mm	25 mm	27 mm	25 mm	16 mm	63 mm					
Cc1ccc(C(=O)C[n+]2ccccn2)cc1.[Br-]	40 mm	25 mm	47 mm	27 mm	20 mm	81 mm					
O=C(N[C@H](CO)[C@H](O)c1ccc([N+](=O)[O-])cc1)C(Cl)Cl [CHLORAMPHENICOL]							25 mm	26 mm	19 mm	30 mm	40 mm

Reference: ChEMBL document CHEMBL1153370, “New pyridazine derivatives: synthesis, chemistry and biological activity” (2009)
